Publication PMC3435882 (Molecular imaging and biology : MIB : the official …, 2009)
One block for each compound: values may come before it. Bridge positions count the residues as written; N and C are the ends. Square brackets hold non-standard residues; d marks the D form. Peptide text beside a SMILES is read from it. Cy5.5 = cyanine dye Cy5.5, conjugated as the NHS ester; βAla = NCCC(=O)O

Columns and labels:
MMP-2 [1] = target: T1, MMP-2 (Homo sapiens, UniProt P08253); assay: In vitro MMP-2 inhibition assay; format: biochemical; conditions: MMP-2 Inhibition IC50, APMA-activated MMP-2, 1 hr preincubation at 37°C
T1 sequence (P08253 110-660): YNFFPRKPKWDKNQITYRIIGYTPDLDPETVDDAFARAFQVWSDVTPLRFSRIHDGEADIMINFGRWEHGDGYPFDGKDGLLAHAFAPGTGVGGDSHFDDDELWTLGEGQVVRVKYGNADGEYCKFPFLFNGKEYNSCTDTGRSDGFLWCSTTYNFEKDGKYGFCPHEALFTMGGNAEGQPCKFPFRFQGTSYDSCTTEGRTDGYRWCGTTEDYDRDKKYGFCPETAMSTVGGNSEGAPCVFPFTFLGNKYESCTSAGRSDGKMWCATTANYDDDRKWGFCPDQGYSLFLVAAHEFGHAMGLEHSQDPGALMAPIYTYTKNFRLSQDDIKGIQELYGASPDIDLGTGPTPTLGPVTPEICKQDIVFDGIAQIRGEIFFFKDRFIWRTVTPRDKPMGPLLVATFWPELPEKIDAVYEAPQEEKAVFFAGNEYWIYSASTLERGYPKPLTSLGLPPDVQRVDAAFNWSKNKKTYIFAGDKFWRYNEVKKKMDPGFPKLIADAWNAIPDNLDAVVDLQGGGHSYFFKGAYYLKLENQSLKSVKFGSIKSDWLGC
Procedure, shortened: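 Commercial MMP-2 was activated with APMA. Test compound was preincubated with activated enzyme (40 ng/200 μl) for 1 hr at 37°C, then biotinylated gelatinase substrate was added for 1 hr. The mixture was moved to a biotin-binding plate (30 min, 37°C) and washed. Streptavidin-enzyme conjugate and chromogenic substrate followed, and OD at 450 nm gave relative gelatinase activity.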

[2] = Stability study in serum-containing culture medium; format: in vitro ADME; conditions: DMEM/F-12 with 10% fetal bovine serum, 25°C, over 3 hr, HPLC
Procedure, shortened: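 Peptides were incubated at 25°C in DMEM/F-12 containing 10% FBS. Aliquots taken at intervals were analysed by reverse-phase C-18 HPLC using an acetonitrile/water gradient with 0.1% TFA and UV detection at 230 nm. Intact-peptide peak area was expressed as a percentage of the 0-min area.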

PC-3 tumors = format: in vivo, mice; conditions: for tumor uptake in intratibial PC-3 tumors: 48 hr after intravenous injection, 15 nmol/mouse
U87 cells [3] = assay: Fluorescence microscopy, probe uptake in U87 cells; format: cell-based, human; conditions: for uptake/binding in U87 cells: 10 μM, 37°C, 5 min
Procedure, shortened: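 U87 cells grown in DMEM/F-12 with 10% FBS were seeded on cover slips overnight. For blocking, cells were pretreated with doxycycline (5, 25, 100 μM) or unlabelled peptide, then given 10 μM Cy5.5-labelled test compound; uptake samples received the probe alone (10 μM, 37°C, 5 min). After two PBS washes, cells were fixed and stained with 1 μM Sytox Green in 95% ethanol (15 min). Fluorescence microscopy was at ×60.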

[4] = tested on: gelatinase activity in U87 cell lysates; assay: Gelatin zymography; format: biochemical, human; conditions: U87 cell lysate, doxycycline 100 μM in incubation buffer
Procedure, shortened: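 U87 cells were lysed in 1% Triton X-100, 50 mM Tris-HCl pH 7.6, 200 mM NaCl, 10 mM CaCl₂, then spun 10 min at 9700 × g. Supernatant was diluted 1:4 in SDS sample buffer, loaded at equal protein and run on 10% gels containing 1 mg/ml gelatin. Gels were washed 4 hr in Triton/CaCl₂ buffer and developed overnight at 37°C (pH 7.6), with doxycycline added, then Coomassie-stained.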

U87 cells [5] = assay: Confocal microscopy of U87 cells; format: cell-based, human; conditions: 5 min
Procedure, shortened: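 U87 cells (1 × 10⁵) on cover slips in 24-well plates were exposed to 10 μM Cy5.5-labelled test compound or free Cy5.5. They were held 5 min at 4°C or 37°C in the dark, then washed twice with PBS. Nuclei were stained with 1 μM Sytox Green. After two more PBS washes, slides were mounted for confocal imaging at emission 693 nm (Cy5.5) and 488 nm (Sytox Green).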

MMP-2 [6] = target: T1, MMP-2; assay: In vitro β-casein degradation assay; format: biochemical; conditions: 0, 10, 50, 200 μM; SDS-PAGE
U87 brain tumors = assay: In vivo and ex vivo NIRF imaging of intracranial U87 tumors; design: species or system mice; conditions: 24 hr after intravenous administration, 15 nmol/mouse
A549 cells = assay: Fluorescence microscopy, probe uptake in A549 cells; format: cell-based, human; conditions: 10 μM, 37°C, 5 min
Procedure, shortened: (§1)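 Cells were kept in DMEM/F-12 with 10% FBS at 37°C, 5% CO₂, seeded on cover slips and incubated overnight. Cy5.5-labelled test compound (10 μM) was added for 5 min at 37°C. Cells were washed twice with PBS, then fixed and nuclear-stained with 1 μM Sytox Green in 95% ethanol for 15 min. Fluorescence microscopy was at ×60.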

PC-3 cells = assay: Fluorescence microscopy, probe uptake in PC-3 cells; format: cell-based, human; conditions: 10 μM, 37°C, 5 min
Procedure, shortened: as §1

IC50 (MMP-2 [1]): 30.3 µM
stability of intact peptide [2]: completely degraded
Compound: CC(C)C[C@@H]1NC(=O)[C@H]([C@@H](C)O)NC(=O)[C@H](Cc2ccccc2)NC(=O)CNC(=O)[C@H](Cc2c[nH]c3ccccc23)NC(=O)[C@H](Cc2c[nH]cn2)NC(=O)[C@H]([C@@H](C)O)NC(=O)[C@H]([C@@H](C)O)NC(=O)[C@@H](N)CSSC[C@@H](C(N)=O)NC1=O [C1, c(CTTHWGFTLC)NH2, reference compound] (H-CTTHWGFTLC-NH2; disulfide 1-10)

IC50 (MMP-2 [1]): 83.9 µM
Compound: CC(C)C[C@@H]1NC(=O)[C@H]([C@@H](C)O)NC(=O)[C@H](Cc2ccccc2)NC(=O)CNC(=O)[C@H](Cc2c[nH]c3ccccc23)NC(=O)[C@H](Cc2c[nH]cn2)NC(=O)[C@H]([C@@H](C)O)NC(=O)[C@H]([C@@H](C)O)NC(=O)[C@H](C)NC(=O)CCNC1=O [C3, c(ATTHWGFTL-β-Ala)] (cyclo(ATTHWGFTL[βAla]))

Compound: C[C@H]1c2cccc(O)c2C(=O)C2=C(O)[C@]3(O)C(=O)C(C(N)=O)=C(O)[C@@H](N(C)C)[C@@H]3[C@@H](O)[C@@H]21 [doxycycline, reference compound]
blocking of in vivo uptake of Cy5.5-C6 in PC-3 tumors (PC-3 tumors; co-injection with doxycycline (data not shown)): could not be blocked
blocking of Cy5.5-C6 binding to U87 cells (U87 cells [3]; doxycycline 25 and 100 μM followed by Cy5.5-C6 10 μM): partially blocked
blocking of gelatinase activity in zymography [4]: could be blocked

Compound: Cy5.5 [reference compound]
cell uptake and distribution at 37°C (U87 cells [5]): minimal uptake
uptake/binding in U87 cells (U87 cells [3]): did not bind to the cells

Compound: Cy5.5-c(CTTHWGFTLC)NH2 ({Cy5.5}-CTTHWGFTLC-NH2; disulfide 1-10) [Cy5.5-C1]
tumor uptake in intratibial PC-3 tumors (PC-3 tumors): tumor targeting could not be detected
inhibition of β-casein degradation by MMP-2 (MMP-2 [6]): inhibited the degradation of β-casein in a dose-dependent manner
uptake/binding in U87 cells (U87 cells [3]): to a less degree

Compound: Cy5.5-c(KAHWGFTLD)NH2 ({Cy5.5}-KAHWGFTLD-NH2; lactam 1-9) [Cy5.5-C6]
tumor uptake in intratibial PC-3 tumors (PC-3 tumors): clearly visualized
localization to orthotopic U87 gliomas (U87 brain tumors): readily visible
binding to A549 cells (minimal MMP-2 activity) (A549 cells): did not bind
cell uptake at 4°C (U87 cells [5]; 4°C): substantially reduced
cell uptake and distribution at 37°C (U87 cells [5]): distributed to cell cytosol and nuclei
inhibition of β-casein degradation by MMP-2 (MMP-2 [6]): inhibited the degradation of β-casein in a dose-dependent manner
uptake/binding in U87 cells (U87 cells [3]): rapidly taken up
uptake in PC-3 cells (PC-3 cells): taken up

Compound: Cy5.5-c(KHGLTWFAD)NH2 ({Cy5.5}-KHGLTWFAD-NH2; also: cyclic, ring type and sites not given here) [Cy5.5-C7]
tumor uptake in intratibial PC-3 tumors (PC-3 tumors): not taken up by the tumors
